Test system: Fibroblast
Experiment: Multiplex assay against human fibroblast
Format: toxicity, cell-based
Procedure, shortened: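 With compound added, live cells were imaged on a CQ1 microscope at 37°C and 5% CO2; staining with Hoechst33342, BioTracker Green Microtubule Cytoskeleton Dye, MitoTracker Red and Annexin V Alexa Fluor 680 had been done at seeding. The CellPathfinder machine-learning gating scheme split cells into Hoechst high-intensity objects or normal cells, normal cells into healthy, pyknosed or fragmented nuclei, and pyknosed cells into mitotic or apoptotic. The tubulin, mitochondrial-mass and membrane-permeability phenotypes are per cents of healthy-nucleus cells.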

[1] = 12 h, 1 µM, compound concentration 1 uM, replicate 1
[2] = 12 h, 1 µM, compound concentration 1 uM, replicate 2
[3] = 12 h, 10 µM, compound concentration 10 uM, replicate 1
[4] = 12 h, 10 µM, compound concentration 10 uM, replicate 2
[5] = 24 h, 1 µM, compound concentration 1 uM, replicate 1
[6] = 24 h, 1 µM, compound concentration 1 uM, replicate 2
[7] = 24 h, 10 µM, compound concentration 10 uM, replicate 1
[8] = 24 h, 10 µM, compound concentration 10 uM, replicate 2
[9] = 48 h, 1 µM, compound concentration 1 uM, replicate 1
[10] = 48 h, 1 µM, compound concentration 1 uM, replicate 2
[11] = 48 h, 10 µM, compound concentration 10 uM, replicate 1
[12] = 48 h, 10 µM, compound concentration 10 uM, replicate 2

Cc1ccc(C(C)(O)c2nc3ccccc3s2)c(C)c1 (configuration not stated)
Population Apoptotic (%) [1]: 50%
Population Fragmented Nuclei (%) [1]: 8%
Population Healthy Nuclei (%) [1]: 78%
Population Hoechst High Intensity Objects (%) [1]: 0%
Population Membrane Permeable-Phenotype (%) [1]: 0%
Population Mitochondria Different-Phenotype (%) [1]: 5%
Population Mitotic Cells (%) [1]: 50%
Population Normal (%) [1]: 99%
Population Pyknosed Nuclei (%) [1]: 12%
Population Tubulin-Different-Phenotype (%) [1]: 29%
Total Cell Count [1]: 125
Population Apoptotic (%) [2]: 44%
Population Fragmented Nuclei (%) [2]: 22%
Population Healthy Nuclei (%) [2]: 48%
Population Hoechst High Intensity Objects (%) [2]: 5%
Population Membrane Permeable-Phenotype (%) [2]: 3%
Population Mitochondria Different-Phenotype (%) [2]: 6%
Population Mitotic Cells (%) [2]: 56%
Population Normal (%) [2]: 95%
Population Pyknosed Nuclei (%) [2]: 29%
Population Tubulin-Different-Phenotype (%) [2]: 36%
Total Cell Count [2]: 180
Population Apoptotic (%) [3]: 44%
Population Fragmented Nuclei (%) [3]: 11%
Population Healthy Nuclei (%) [3]: 72%
Population Hoechst High Intensity Objects (%) [3]: 1%
Population Membrane Permeable-Phenotype (%) [3]: 0%
Population Mitochondria Different-Phenotype (%) [3]: 5%
Population Mitotic Cells (%) [3]: 56%
Population Normal (%) [3]: 98%
Population Pyknosed Nuclei (%) [3]: 16%
Population Tubulin-Different-Phenotype (%) [3]: 24%
Total Cell Count [3]: 153
Population Apoptotic (%) [4]: 22%
Population Fragmented Nuclei (%) [4]: 31%
Population Healthy Nuclei (%) [4]: 43%
Population Hoechst High Intensity Objects (%) [4]: 7%
Population Membrane Permeable-Phenotype (%) [4]: 15%
Population Mitochondria Different-Phenotype (%) [4]: 6%
Population Mitotic Cells (%) [4]: 77%
Population Normal (%) [4]: 92%
Population Pyknosed Nuclei (%) [4]: 25%
Population Tubulin-Different-Phenotype (%) [4]: 60%
Total Cell Count [4]: 149
Population Apoptotic (%) [5]: 31%
Population Fragmented Nuclei (%) [5]: 13%
Population Healthy Nuclei (%) [5]: 73%
Population Hoechst High Intensity Objects (%) [5]: 0%
Population Membrane Permeable-Phenotype (%) [5]: 2%
Population Mitochondria Different-Phenotype (%) [5]: 7%
Population Mitotic Cells (%) [5]: 68%
Population Normal (%) [5]: 99%
Population Pyknosed Nuclei (%) [5]: 13%
Population Tubulin-Different-Phenotype (%) [5]: 22%
Total Cell Count [5]: 139
Population Apoptotic (%) [6]: 47%
Population Fragmented Nuclei (%) [6]: 25%
Population Healthy Nuclei (%) [6]: 54%
Population Hoechst High Intensity Objects (%) [6]: 5%
Population Membrane Permeable-Phenotype (%) [6]: 11%
Population Mitochondria Different-Phenotype (%) [6]: 5%
Population Mitotic Cells (%) [6]: 52%
Population Normal (%) [6]: 94%
Population Pyknosed Nuclei (%) [6]: 20%
Population Tubulin-Different-Phenotype (%) [6]: 43%
Total Cell Count [6]: 173
Population Apoptotic (%) [7]: 55%
Population Fragmented Nuclei (%) [7]: 13%
Population Healthy Nuclei (%) [7]: 74%
Population Hoechst High Intensity Objects (%) [7]: 4%
Population Membrane Permeable-Phenotype (%) [7]: 3%
Population Mitochondria Different-Phenotype (%) [7]: 6%
Population Mitotic Cells (%) [7]: 44%
Population Normal (%) [7]: 95%
Population Pyknosed Nuclei (%) [7]: 12%
Population Tubulin-Different-Phenotype (%) [7]: 24%
Total Cell Count [7]: 152
Population Apoptotic (%) [8]: 38%
Population Fragmented Nuclei (%) [8]: 27%
Population Healthy Nuclei (%) [8]: 46%
Population Hoechst High Intensity Objects (%) [8]: 6%
Population Membrane Permeable-Phenotype (%) [8]: 12%
Population Mitochondria Different-Phenotype (%) [8]: 9%
Population Mitotic Cells (%) [8]: 61%
Population Normal (%) [8]: 93%
Population Pyknosed Nuclei (%) [8]: 25%
Population Tubulin-Different-Phenotype (%) [8]: 61%
Total Cell Count [8]: 143
Population Apoptotic (%) [9]: 33%
Population Fragmented Nuclei (%) [9]: 16%
Population Healthy Nuclei (%) [9]: 73%
Population Hoechst High Intensity Objects (%) [9]: 4%
Population Membrane Permeable-Phenotype (%) [9]: 0%
Population Mitochondria Different-Phenotype (%) [9]: 3%
Population Mitotic Cells (%) [9]: 66%
Population Normal (%) [9]: 95%
Population Pyknosed Nuclei (%) [9]: 9%
Population Tubulin-Different-Phenotype (%) [9]: 16%
Total Cell Count [9]: 129
Population Apoptotic (%) [10]: 50%
Population Fragmented Nuclei (%) [10]: 28%
Population Healthy Nuclei (%) [10]: 57%
Population Hoechst High Intensity Objects (%) [10]: 3%
Population Membrane Permeable-Phenotype (%) [10]: 5%
Population Mitochondria Different-Phenotype (%) [10]: 6%
Population Mitotic Cells (%) [10]: 50%
Population Normal (%) [10]: 96%
Population Pyknosed Nuclei (%) [10]: 14%
Population Tubulin-Different-Phenotype (%) [10]: 39%
Total Cell Count [10]: 174
Population Apoptotic (%) [11]: 53%
Population Fragmented Nuclei (%) [11]: 22%
Population Healthy Nuclei (%) [11]: 68%
Population Hoechst High Intensity Objects (%) [11]: 7%
Population Membrane Permeable-Phenotype (%) [11]: 2%
Population Mitochondria Different-Phenotype (%) [11]: 6%
Population Mitotic Cells (%) [11]: 46%
Population Normal (%) [11]: 92%
Population Pyknosed Nuclei (%) [11]: 9%
Population Tubulin-Different-Phenotype (%) [11]: 27%
Total Cell Count [11]: 156
Population Apoptotic (%) [12]: 43%
Population Fragmented Nuclei (%) [12]: 34%
Population Healthy Nuclei (%) [12]: 53%
Population Membrane Permeable-Phenotype (%) [12]: 7%
Population Mitochondria Different-Phenotype (%) [12]: 7%
Population Mitotic Cells (%) [12]: 56%
Population Pyknosed Nuclei (%) [12]: 12%
Population Tubulin-Different-Phenotype (%) [12]: 64%
Total Cell Count [12]: 143

COc1cc(NC(=O)CCN2CCC(OC(=O)Nc3ccccc3-c3ccccc3)CC2)c(Cl)cc1CNC[C@H](O)c1ccc(O)c2[nH]c(=O)ccc12 [BATEFENTEROL]
Population Apoptotic (%) [1]: 53%
Population Fragmented Nuclei (%) [1]: 25%
Population Healthy Nuclei (%) [1]: 58%
Population Hoechst High Intensity Objects (%) [1]: 2%
Population Membrane Permeable-Phenotype (%) [1]: 0%
Population Mitochondria Different-Phenotype (%) [1]: 13%
Population Mitotic Cells (%) [1]: 46%
Population Normal (%) [1]: 97%
Population Pyknosed Nuclei (%) [1]: 15%
Population Tubulin-Different-Phenotype (%) [1]: 42%
Total Cell Count [1]: 181
Population Apoptotic (%) [2]: 37%
Population Healthy Nuclei (%) [2]: 54%
Population Hoechst High Intensity Objects (%) [2]: 3%
Population Membrane Permeable-Phenotype (%) [2]: 3%
Population Mitochondria Different-Phenotype (%) [2]: 7%
Population Mitotic Cells (%) [2]: 62%
Population Normal (%) [2]: 96%
Population Pyknosed Nuclei (%) [2]: 20%
Population Tubulin-Different-Phenotype (%) [2]: 50%
Total Cell Count [2]: 124
Population Apoptotic (%) [3]: 46%
Population Fragmented Nuclei (%) [3]: 24%
Population Healthy Nuclei (%) [3]: 59%
Population Hoechst High Intensity Objects (%) [3]: 2%
Population Membrane Permeable-Phenotype (%) [3]: 0%
Population Mitochondria Different-Phenotype (%) [3]: 22%
Population Mitotic Cells (%) [3]: 53%
Population Normal (%) [3]: 97%
Population Pyknosed Nuclei (%) [3]: 16%
Population Tubulin-Different-Phenotype (%) [3]: 63%
Total Cell Count [3]: 199
Population Apoptotic (%) [4]: 41%
Population Fragmented Nuclei (%) [4]: 44%
Population Healthy Nuclei (%) [4]: 41%
Population Membrane Permeable-Phenotype (%) [4]: 1%
Population Mitochondria Different-Phenotype (%) [4]: 23%
Population Mitotic Cells (%) [4]: 58%
Population Pyknosed Nuclei (%) [4]: 13%
Population Tubulin-Different-Phenotype (%) [4]: 84%
Total Cell Count [4]: 128
Population Apoptotic (%) [5]: 55%
Population Fragmented Nuclei (%) [5]: 21%
Population Healthy Nuclei (%) [5]: 62%
Population Hoechst High Intensity Objects (%) [5]: 1%
Population Membrane Permeable-Phenotype (%) [5]: 0%
Population Mitochondria Different-Phenotype (%) [5]: 7%
Population Mitotic Cells (%) [5]: 44%
Population Normal (%) [5]: 98%
Population Pyknosed Nuclei (%) [5]: 15%
Population Tubulin-Different-Phenotype (%) [5]: 39%
Total Cell Count [5]: 174
Population Apoptotic (%) [6]: 50%
Population Fragmented Nuclei (%) [6]: 26%
Population Healthy Nuclei (%) [6]: 59%
Population Hoechst High Intensity Objects (%) [6]: 2%
Population Membrane Permeable-Phenotype (%) [6]: 3%
Population Mitochondria Different-Phenotype (%) [6]: 10%
Population Mitotic Cells (%) [6]: 50%
Population Normal (%) [6]: 97%
Population Pyknosed Nuclei (%) [6]: 14%
Population Tubulin-Different-Phenotype (%) [6]: 57%
Total Cell Count [6]: 131
Population Apoptotic (%) [7]: 51%
Population Fragmented Nuclei (%) [7]: 35%
Population Healthy Nuclei (%) [7]: 53%
Population Hoechst High Intensity Objects (%) [7]: 0%
Population Membrane Permeable-Phenotype (%) [7]: 0%
Population Mitochondria Different-Phenotype (%) [7]: 34%
Population Mitotic Cells (%) [7]: 48%
Population Normal (%) [7]: 99%
Population Pyknosed Nuclei (%) [7]: 11%
Population Tubulin-Different-Phenotype (%) [7]: 63%
Total Cell Count [7]: 247
Population Apoptotic (%) [8]: 81%
Population Fragmented Nuclei (%) [8]: 46%
Population Healthy Nuclei (%) [8]: 45%
Population Hoechst High Intensity Objects (%) [8]: 1%
Population Membrane Permeable-Phenotype (%) [8]: 1%
Population Mitochondria Different-Phenotype (%) [8]: 14%
Population Mitotic Cells (%) [8]: 18%
Population Normal (%) [8]: 98%
Population Pyknosed Nuclei (%) [8]: 8%
Population Tubulin-Different-Phenotype (%) [8]: 80%
Total Cell Count [8]: 136
Population Apoptotic (%) [9]: 62%
Population Fragmented Nuclei (%) [9]: 23%
Population Healthy Nuclei (%) [9]: 54%
Population Hoechst High Intensity Objects (%) [9]: 3%
Population Membrane Permeable-Phenotype (%) [9]: 0%
Population Mitochondria Different-Phenotype (%) [9]: 18%
Population Mitotic Cells (%) [9]: 37%
Population Normal (%) [9]: 96%
Population Pyknosed Nuclei (%) [9]: 22%
Population Tubulin-Different-Phenotype (%) [9]: 53%
Total Cell Count [9]: 185
Population Apoptotic (%) [10]: 66%
Population Fragmented Nuclei (%) [10]: 29%
Population Healthy Nuclei (%) [10]: 56%
Population Membrane Permeable-Phenotype (%) [10]: 4%
Population Mitochondria Different-Phenotype (%) [10]: 14%
Population Mitotic Cells (%) [10]: 33%
Population Pyknosed Nuclei (%) [10]: 14%
Population Tubulin-Different-Phenotype (%) [10]: 70%
Total Cell Count [10]: 130
Population Apoptotic (%) [11]: 74%
Population Fragmented Nuclei (%) [11]: 22%
Population Healthy Nuclei (%) [11]: 54%
Population Hoechst High Intensity Objects (%) [11]: 1%
Population Membrane Permeable-Phenotype (%) [11]: 0%
Population Mitochondria Different-Phenotype (%) [11]: 45%
Population Mitotic Cells (%) [11]: 25%
Population Normal (%) [11]: 98%
Population Pyknosed Nuclei (%) [11]: 22%
Population Tubulin-Different-Phenotype (%) [11]: 77%
Total Cell Count [11]: 213
Population Apoptotic (%) [12]: 88%
Population Fragmented Nuclei (%) [12]: 45%
Population Healthy Nuclei (%) [12]: 48%
Population Hoechst High Intensity Objects (%) [12]: 0%
Population Membrane Permeable-Phenotype (%) [12]: 1%
Population Mitochondria Different-Phenotype (%) [12]: 15%
Population Mitotic Cells (%) [12]: 11%
Population Normal (%) [12]: 99%
Population Pyknosed Nuclei (%) [12]: 6%
Population Tubulin-Different-Phenotype (%) [12]: 76%
Total Cell Count [12]: 144
